From PubChem BioAssay AID493187 (Sanford-Burnham Center for Chemical Genomics, 2011)
About 190 (0.056%) of roughly 340,000 compounds were called active.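 The calls were made as follows: active = activation of 40% or more at 20 µM, a change of -40% or lower; inactive = the rest.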 The entries come from a sample that favours actives as a whole.

biological target: Hexokinase HKDC1 (Homo sapiens) (UniProt Q2TB90); test: enhancers of human HKDC1 enzyme activity – biochemical, fluorescence, uHTS, primary screen (AID 493187); details: recombinant HKDC1, G6PDH/diaphorase resazurin fluorescence; at 20 µM; hits give low values
Procedure, shortened: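 Signal: coupled resazurin-to-resorufin fluorescence, Ex 525/Em 613 nm. Test system: in-house human HKDC1 enzyme, G6PDH and diaphorase coupling enzymes. Quantity: HKDC1 5 µg/mL. Timing: 90 min reaction at room temperature, dark.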

Hexokinase HKDC1 (Homo sapiens), sequence (Q2TB90 whole entry, looked up): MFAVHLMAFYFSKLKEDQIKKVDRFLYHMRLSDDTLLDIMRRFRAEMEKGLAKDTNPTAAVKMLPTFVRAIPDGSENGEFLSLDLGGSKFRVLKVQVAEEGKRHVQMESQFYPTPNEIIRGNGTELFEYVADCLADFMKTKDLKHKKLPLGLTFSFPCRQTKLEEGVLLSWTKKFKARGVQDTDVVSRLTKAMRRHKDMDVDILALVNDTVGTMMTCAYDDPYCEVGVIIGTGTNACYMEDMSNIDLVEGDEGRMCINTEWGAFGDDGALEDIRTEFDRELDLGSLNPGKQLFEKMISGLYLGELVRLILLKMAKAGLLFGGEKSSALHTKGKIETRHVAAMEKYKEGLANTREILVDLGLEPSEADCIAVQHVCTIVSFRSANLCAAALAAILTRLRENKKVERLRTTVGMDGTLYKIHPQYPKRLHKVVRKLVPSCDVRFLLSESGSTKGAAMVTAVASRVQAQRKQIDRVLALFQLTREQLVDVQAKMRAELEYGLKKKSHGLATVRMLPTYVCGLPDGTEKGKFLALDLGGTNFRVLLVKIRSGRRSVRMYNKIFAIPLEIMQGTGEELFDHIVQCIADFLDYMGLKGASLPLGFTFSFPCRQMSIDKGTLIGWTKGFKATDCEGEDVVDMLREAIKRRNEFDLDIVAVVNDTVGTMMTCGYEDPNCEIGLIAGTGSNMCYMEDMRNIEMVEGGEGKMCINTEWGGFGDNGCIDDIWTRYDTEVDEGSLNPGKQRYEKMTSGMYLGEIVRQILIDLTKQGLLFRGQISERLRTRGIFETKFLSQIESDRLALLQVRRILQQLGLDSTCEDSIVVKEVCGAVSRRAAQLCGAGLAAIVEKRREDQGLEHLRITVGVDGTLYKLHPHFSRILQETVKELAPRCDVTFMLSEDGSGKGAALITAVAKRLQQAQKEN

| Compound | activity change, negative = activation |
| --- | --- |
| CC(=O)OC1C2(CC3N4C(=O)C5(CO)SSC4(CC31O)C(=O)N5C)OC(C)C(C)(C)C2=O (stereo unspecified) | -42.1% (active) |
